The source made the active and inactive calls. The calls are words filed in the database; no cut-off is given here.
How the values were obtained:
Saccharomyces cerevisiae [1] = assay: Antimicrobial activity against Saccharomyces cerevisiae RSKK 251; format: functional
[2] = tested on: Mycolicibacterium smegmatis; assay: Antimicrobial activity against Mycobacterium smegmatis ATCC 607; format: functional
Candida albicans [3] = assay: Antimicrobial activity against Candida albicans ATCC 60193; format: functional
Enterococcus faecalis = assay: Antimicrobial activity against Enterococcus faecalis ATCC 29212; format: functional
How it was run: (§1)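 Compound stocks were 20.000 µg/mL in hexane. DMSO diluted 1:10 served as the solvent control, and ampicillin was the reference drug.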

Bacillus cereus [4] = assay: Antimicrobial activity against Bacillus cereus 702 Roma; format: functional; how it was run: as §1
Staphylococcus aureus = assay: Antimicrobial activity against Staphylococcus aureus ATCC 25923; format: functional; how it was run: as §1
[5] = tested on: Yersinia pseudotuberculosis; assay: Antimicrobial activity against Yersinia pseudotuberculosis ATCC 911; format: functional
How it was run: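 Compounds were dissolved in […] as 20.000 µg/mL stocks. Ampicillin (10 µg) was the reference antibacterial, and DMSO diluted 1:10 was the solvent control.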

Pseudomonas aeruginosa = assay: Antimicrobial activity against Pseudomonas aeruginosa ATCC 43288; format: functional; how it was run: as §1
[6] = target: Urease (Canavalia ensiformis) (UniProt P07374); assay: Inhibition of jack bean urease using urea as substrate assessed as ammonia production at 250 ug/ml after 15 mins relative to control
Chain of Urease (Canavalia ensiformis) (P07374 whole entry, looked up): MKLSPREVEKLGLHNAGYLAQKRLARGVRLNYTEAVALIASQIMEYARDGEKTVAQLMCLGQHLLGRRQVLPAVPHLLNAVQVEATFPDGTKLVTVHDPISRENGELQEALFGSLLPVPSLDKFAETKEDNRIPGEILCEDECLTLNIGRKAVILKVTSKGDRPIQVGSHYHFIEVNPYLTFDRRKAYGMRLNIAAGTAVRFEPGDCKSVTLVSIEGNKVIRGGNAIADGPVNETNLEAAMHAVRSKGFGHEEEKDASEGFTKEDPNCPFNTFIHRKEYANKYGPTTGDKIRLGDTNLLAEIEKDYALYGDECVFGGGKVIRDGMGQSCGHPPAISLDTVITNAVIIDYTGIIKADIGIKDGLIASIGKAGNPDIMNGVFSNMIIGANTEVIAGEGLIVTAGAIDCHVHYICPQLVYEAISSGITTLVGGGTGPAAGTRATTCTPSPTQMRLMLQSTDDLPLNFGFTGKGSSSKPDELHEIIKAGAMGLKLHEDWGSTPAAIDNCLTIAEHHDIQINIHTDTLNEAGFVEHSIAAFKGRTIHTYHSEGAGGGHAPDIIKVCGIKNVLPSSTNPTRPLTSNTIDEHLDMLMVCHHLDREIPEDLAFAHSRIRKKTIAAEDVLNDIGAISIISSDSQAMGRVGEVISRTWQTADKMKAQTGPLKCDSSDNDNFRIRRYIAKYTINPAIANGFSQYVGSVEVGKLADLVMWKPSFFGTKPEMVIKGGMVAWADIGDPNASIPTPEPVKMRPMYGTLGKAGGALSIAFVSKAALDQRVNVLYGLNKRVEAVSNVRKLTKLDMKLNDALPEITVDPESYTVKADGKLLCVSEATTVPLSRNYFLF
How it was run: (§2)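 Jack bean urease in pH 8.2 buffer (100 mM urea, 0.01 M K2HPO4, 1 mM EDTA, 0.01 M LiCl) was incubated with compound for 15 min at room temperature. Ammonia was measured by the indophenol method (phenol/nitroprusside, then NaOH/NaOCl) at A625 after 20 min. Inhibition % = 100 − (OD test/OD control)×100. […] Thiourea was the standard.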

Bacillus cereus [7] = assay: Inhibition of Bacillus cereus metallo beta-lactamase assessed as nitrocefin substrate hydrolysis at 1 mM after 20 mins
How it was run: (§3)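 Commercial B. cereus metallo-β-lactamase (1.5 µM solution) was combined with nitrocefin (150 µM solution) and compound in 25 mM PIPES pH 7.0 containing 100 µM ZnSO4. A486 was read continuously for 20 min at 37 °C. Residual activity was taken relative to the no-inhibitor control, in triplicate. Screening used 1 mM final; IC50 came from a concentration series. HgCl2 was the positive control.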

[8] = Inhibition of Bacillus cereus metallo beta-lactamase assessed as nitrocefin substrate hydrolysis after 20 mins; how it was run: as §3
Saccharomyces cerevisiae [9] = assay: Antimicrobial activity against Saccharomyces cerevisiae RSKK 251 at 5 ug; format: functional; details: read-out: IZ
How it was run: (§4)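 Compounds were dissolved in […] as 20.000 µg/mL stocks. Fluconazole (5 µg) was the reference antifungal, and DMSO diluted 1:10 was the solvent control.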

Candida albicans [10] = assay: Antimicrobial activity against Candida albicans ATCC 60193 at 5 ug; format: functional; details: read-out: IZ; how it was run: as §4
Urease = Urease (Canavalia ensiformis, UniProt P07374); assay: Inhibition of jack bean urease using urea as substrate assessed as ammonia production after 15 mins; how it was run: as §2
Chain of Urease (P07374 whole entry): as the sequence (P07374 whole entry, looked up) above

[11] = target: Urease (Canavalia ensiformis) (UniProt P07374); assay: Inhibition of jack bean urease using urea as substrate assessed as ammonia production at 100 ug/ml after 15 mins relative to control

| Compound | inhibition zone (IZ) (Saccharomyces cerevisiae [1]) | inhibition zone (IZ) [2] | inhibition zone (IZ) (Candida albicans [3]) | inhibition zone (IZ) (Enterococcus faecalis) | inhibition zone (IZ) (Bacillus cereus [4]) | inhibition zone (IZ) (Staphylococcus aureus) | inhibition zone (IZ) [5] | inhibition zone (IZ) (Pseudomonas aeruginosa) | inhibition [6] [%] | inhibition (Bacillus cereus [7]) [%] | IC50 [8] [µM] | zone of inhibition at 5 µg/disc (Saccharomyces cerevisiae [9]) [mm] | zone of inhibition at 5 µg/disc (Candida albicans [10]) [mm] | IC50 (Urease) [µM] | inhibition [11] [%] |
| --- | --- | --- | --- | --- | --- | --- | --- | --- | --- | --- | --- | --- | --- | --- | --- |
| O=S(=O)(Cl)c1ccc(/N=c2/sc(-c3ccc(Cl)cc3)cn2Cc2ccccc2)cc1 | 20 mm | 10 mm | 10 mm | 18 mm | 6 mm | 16 mm | inactive | inactive |  |  |  |  |  |  |  |
| Nc1ccc(S(=O)(=O)Cl)cc1 | 20 mm | 10 mm | 13 mm | 12 mm | 15 mm | 18 mm | 12 mm | 28 mm |  |  |  |  |  |  |  |
| CC(=O)OCC1=C(C(=O)O)N2C(=O)[C@@H](NS(=O)(=O)c3ccc(N)cc3)[C@H]2SC1 | 20 mm | 12 mm | 14 mm | 16 mm | 18 mm | 20 mm | 12 mm | 30 mm | 1 |  |  |  |  |  |  |
| CN[C@@H]1[C@H](O[C@H]2[C@H](O[C@H]3[C@H](O)[C@@H](O)[C@H](N=C(N)N)[C@@H](O)[C@@H]3N=C(N)N)O[C@@H](C)[C@]2(O)C=O)O[C@@H](CO)[C@H](O)[C@H]1O [STREPTOMYCIN] |  | 35 mm |  |  |  |  |  |  |  |  |  |  |  |  |  |
| CC(=O)OCC1=C(C(=O)O)N2C(=O)[C@@H](NS(=O)(=O)c3ccc([N+](=O)[O-])cc3)[C@H]2SC1 | inactive | inactive | inactive | 6 mm | 8 mm | 23 mm | inactive |  | 28 | 18 |  |  |  |  |  |
| CC(=O)OCC1=C(C(=O)O)N2C(=O)[C@@H](NS(=O)(=O)c3ccc(NC(=O)NCc4ccccc4)cc3)[C@H]2SC1 | 10 mm | 14 mm | 10 mm | 10 mm | 10 mm | 18 mm | 10 mm | 8 mm |  |  |  |  |  |  |  |
| CC(=O)OCC1=C(C(=O)O)N2C(=O)[C@@H](NS(=O)(=O)c3ccc(NC(=S)NCc4ccccc4)cc3)[C@H]2SC1 | 10 mm | 16 mm | 8 mm | 10 mm | 8 mm | 15 mm | 8 mm | 6 mm |  |  |  |  |  |  |  |
| CC(=O)OCC1=C(C(=O)O)N2C(=O)[C@@H](NS(=O)(=O)c3ccc(/N=c4/sc(-c5ccc(Cl)cc5)cn4Cc4ccccc4)cc3)[C@H]2SC1 | inactive | inactive | 10 mm | 8 mm | inactive | 22 mm | 8 mm | 8 mm |  | 64 | 543 |  |  |  |  |
| O=C(Cl)CN1CCN(c2ccc([N+](=O)[O-])cc2F)CC1 | 30 mm | inactive | 15 mm | 8 mm | 8 mm | 15 mm | inactive | inactive | 25 |  |  |  |  |  |  |
| O=C(NCc1ccccc1)Nc1ccc(S(=O)(=O)Cl)cc1 | 20 mm | 15 mm | 18 mm | 16 mm | 18 mm | 30 mm | 25 mm | 20 mm | 23 |  |  |  |  |  |  |
| O=C1CN(Cc2ccccc2)/C(=N\c2ccc(S(=O)(=O)Cl)cc2)S1 | 18 mm | 12 mm | 10 mm | 10 mm | 10 mm | 18 mm | inactive | inactive |  |  |  |  |  |  |  |
| CC(=O)OCC1=C(C(=O)O)N2C(=O)[C@@H](NS(=O)(=O)c3ccc(/N=c4/sc(-c5ccc(Cl)cc5)cn4-c4ccccc4)cc3)[C@H]2SC1 | 14 mm | 16 mm | 10 mm | inactive | 8 mm | inactive | 6 mm | 6 mm | 15 |  |  |  |  |  |  |
| O=S(=O)(Cl)c1ccc(NC(=S)NCc2ccccc2)cc1 | 8 mm | 17 mm | 8 mm | 16 mm | 18 mm | 30 mm | 25 mm | 20 mm |  |  |  |  |  |  |  |
| MERCURIC CHLORIDE [listing 1 of 2 here] |  |  |  |  |  |  |  |  |  | 76 |  |  |  |  |  |
| CC(=O)OCC1=C(C(=O)O)N2C(=O)[C@@H](NC(=O)CN3CCN(c4ccc([N+](=O)[O-])cc4F)CC3)[C@H]2SC1 | 30 mm | 22 mm | 15 mm | 8 mm | 10 mm | 18 mm | 6 mm | inactive |  | 24 | 1170 |  |  |  |  |
| O=S(=O)(Cl)c1ccc(/N=c2/oc(-c3ccc(Cl)cc3)cn2Cc2ccccc2)cc1 | 10 mm | 12 mm | 8 mm | 8 mm | 6 mm | 18 mm | inactive | inactive | 21 |  |  |  |  |  |  |
| OC(Cn1cncn1)(Cn1cncn1)c1ccc(F)cc1F [FLUCONAZOLE] |  |  |  |  |  |  |  |  |  |  |  | > 25 | 25 |  |  |
| CC(=O)OCC1=C(C(=O)O)N2C(=O)[C@@H](NS(=O)(=O)c3ccc(NC(=S)Nc4ccccc4)cc3)[C@H]2SC1 | 22 mm | 18 mm | 14 mm | 10 mm | 12 mm | 18 mm | 10 mm | 8 mm |  |  |  |  |  |  |  |
| CC(=O)OCC1=C(C(=O)O)N2C(=O)[C@@H](NS(=O)(=O)c3ccc(NC(=O)Nc4ccccc4)cc3)[C@H]2SC1 | 8 mm | 10 mm | 8 mm | 8 mm | 10 mm | 15 mm | 8 mm | 6 mm |  |  |  |  |  |  |  |
| O=S(=O)(Cl)c1ccc(/N=c2/sc(-c3ccc(Cl)cc3)cn2-c2ccccc2)cc1 | 22 mm | 12 mm | 10 mm | 8 mm | 8 mm | 18 mm | inactive | inactive | 3 |  |  |  |  |  |  |
| CC(=O)OCC1=C(C(=O)O)N2C(=O)[C@@H](NS(=O)(=O)c3ccc(/N=C4/SC(=O)CN4Cc4ccccc4)cc3)[C@H]2SC1 | 18 mm | 16 mm | 10 mm | 10 mm | 8 mm | 22 mm | 8 mm | 8 mm |  |  |  |  |  |  |  |
| MERCURIC CHLORIDE [listing 2 of 2 here] |  |  |  |  |  |  |  |  |  |  | 93 |  |  |  |  |
| O=C(Nc1ccccc1)Nc1ccc(S(=O)(=O)Cl)cc1 | 15 mm | inactive | 8 mm | inactive | inactive | 6 mm | inactive | inactive | 100 |  |  |  |  | 388 | 39.3 |
| O=S(=O)(Cl)c1ccc(NC(=S)Nc2ccccc2)cc1 | 15 mm | inactive | 8 mm | inactive | inactive | 6 mm | inactive | inactive | 21 |  |  |  |  |  |  |

— ChEMBL document CHEMBL2434823, “Design, synthesis and biological activities of some 7-aminocephalosporanic acid derivatives” (Eur J Med Chem, 2013)
